Lipid droplet: inhibitors of hepatocyte lipid droplet formation, primary screen, imaging, high-throughput imaging, BODIPY stain | AID 1656, 2009 | 0.4% of 240,000 active | AML12 mouse hepatocytes, oleate lipid droplets | inhibition, % at 6.5 µM;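 active means lipid droplet intensity inhibited by at least 50%, with more than 500 cells counted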
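Assay system: AML12 hepatocytes (mouse) / Also added: 100 µM oleic acid challenge / Times: overnight treatment with compound plus oleate / Detection: high-content imaging of BODIPY-stained droplets and DAPI nuclei / Evaluation: % inhibition of lipid droplet signal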
HTR5A inv ag: HTR5A inverse agonists in luminescence cell assay, primary screen, counter-screen for OPRM1-OPRD1 heterodimer inverse agonist project, full-deck HTS. HTR5A cell line, inverse agonism. inhibition, % at 9.3 µM. 0.083% of 340,000 active. AID 504634, 2011; in the data active means inhibition mostly above about 23%, no sharp cut-off; inactive means mostly below about 18%;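 further: 0% = cells with DMSO and 100% = no-cell wells with DMSO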
Target sequence (P47898 whole entry, looked up): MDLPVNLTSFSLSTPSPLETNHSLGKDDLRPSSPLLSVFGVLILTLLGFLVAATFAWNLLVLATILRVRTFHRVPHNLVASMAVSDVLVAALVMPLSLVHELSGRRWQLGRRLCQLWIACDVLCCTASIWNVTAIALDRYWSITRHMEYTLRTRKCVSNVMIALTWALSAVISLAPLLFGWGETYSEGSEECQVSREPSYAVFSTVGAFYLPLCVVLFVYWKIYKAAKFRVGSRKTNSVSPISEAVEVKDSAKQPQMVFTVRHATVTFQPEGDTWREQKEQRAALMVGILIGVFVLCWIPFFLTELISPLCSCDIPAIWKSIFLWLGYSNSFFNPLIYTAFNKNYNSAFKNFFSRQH
OPRM1-OPRD1 ag: agonists of OPRM1-OPRD1 heterodimerization, primary screen, cell-based, luminescence. cells. activation, % at 9.3 µM. 0.3% of 340,000 active;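 further: 0% = vehicle-treated cells and 100% = reference agonist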
HTR5A ag: HTR5A agonists in luminescence cell assay, primary screen, counter-screen for OPRM1-OPRD1 heterodimer agonist project, full-deck HTS; activation, % at 9.3 µM; 5-hydroxytryptamine receptor 5A (Homo sapiens), P47898; 0.61% of 340,000 active; cell-based; in the data active means activation mostly above about 9.5%, no sharp cut-off; inactive means mostly below about 7.6%;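 further: 0% = cells with vehicle only and 100% = reference agonist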
OPRM1-OPRD1 inv: inverse agonists of MOR-DOR heterodimerization, primary screen, cell-based, luminescence | Mu-type opioid receptor (Homo sapiens) + Delta-type opioid receptor (Homo sapiens), … | inhibition, % at 9.3 µM | 0.21% of 340,000 active | cell-based MOR-DOR heterodimer luminescence, inverse agonism; in the data active means inhibition above about 22%, passing the limit was not always enough;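 further: 0% = cells with DMSO and 100% = wells without cells with DMSO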
MOR-DOR ag conf: agonists of MOR-DOR heterodimerization, confirmation, cell-based, luminescence; shares compounds with OPRM1-OPRD1 ag; cells, luminescence complementation; activation, % at 9.3 µM; 45% of 830 active; AID 504904, 2011;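 further: 0% = vehicle-treated cells and 100% = reference agonist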
HTR5A ag counter: HTR5A agonists in cells, counter-screen for OPRM1-OPRD1 heterodimer agonist project, cell-based, luminescence; 8% of 830 active; shares compounds with OPRM1-OPRD1 ag; activation, % at 9.3 µM; HTR5A agonist counterscreen; in the data active means activation above about 17%;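 further: 0% = vehicle-treated cells and 100% = reference agonist response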
The depositor's hits bear a star; i = inactive; x = no result shown. Hits are enriched below; roughly 1.4% of the tested compounds scored in any of these assays. Unless noted, no stated cut-off is given here; in the data, active means activation above about 18%; inactive means the rest.

SMILES | Lipid droplet | HTR5A inv ag | OPRM1-OPRD1 ag | HTR5A ag | OPRM1-OPRD1 inv | MOR-DOR ag conf | HTR5A ag counter
O=C(Nc1cccnc1)c1sc(Nc2ccccc2F)nc1-c1ccccc1 | -10.3 | -32.3 | 20.7* | -0.9 | -111.2 | 4.9 | 5.3
CCNC(=O)C1CC(=O)N(Cc2ccc(F)cc2)C(=Nc2ccc(OC)cc2)S1 (stereo not given) | x | 5.1 | -0.5 | -2.2 | 3.1 | x | x
CC(c1ccccc1)N1CCC(CNC(=S)Nc2cccc(Cl)c2)C1 (stereo not given) | -1.9 | -10.2 | 19.1* | 0.5 | -96.0 | 1.0 | 28.0*
CCc1nnc(NC(=O)CN2CCN(Cc3ccc(C)cc3)CC2)s1 | 9.1 | -17.8 | -1.6 | 4.8 | 7.9 | x | x
CCOc1ccc(NC(=S)N2CCN(S(=O)(=O)c3ccccc3)CC2)cc1 | 7.5 | 10.8 | 31.5* | -4.2 | -128.2 | 1.0 | -1.0
O=C1NC(c2ccc(-c3ccccc3[N+](=O)[O-])o2)C(C(=O)c2ccccc2)C(O)(C(F)(F)F)N1 (stereo not given) | 2.5 | -14.9 | 10.2 | 2.9 | -63.7 | x | x
CC(C)[C@H](NC(=O)c1ccccc1Cl)C(=O)OCC(=O)NC(=O)NC1CCCC1 | 0.2 | 11.9 | -1.0 | 2.2 | 5.2 | x | x
COc1ccc(-n2c3c(cc(C(=O)NNc4ccccc4)c2=O)C(=O)CC(C)(C)C3)cc1 | 3.9 | 3.9 | 128.5* | -1.5 | i | -0.3 | 3.3
CCc1cccc(CC)c1NC(=O)C1CCN(C(=O)c2ccco2)CC1 | -19.5 | -7.5 | -1.1 | -4.5 | 6.9 | x | x
CC(=O)Nc1ccc(CN2CCC(CO)(CCOc3ccccc3)CC2)cc1 | 2.5 | -6.0 | 3.5 | 2.1 | -17.8 | x | x
Cc1cc(Cl)ccc1OCCCC(=O)N/N=C/c1cccc([N+](=O)[O-])c1 | 4.7 | -8.8 | 21.3* | 5.4 | -110.1 | 2.0 | -7.3
CC(C)(C)c1cc(=O)[nH]c(SCc2ccccc2)n1 | 26.4 | -21.4 | 3.2 | 8.2 | -18.2 | x | x
Cn1c(SCC(=O)c2ccc3c(c2)NC(=O)CO3)nc2ccccc21 | -0.9 | 6.1 | 38.1* | 7.1 | -204.7 | 25.2* | 6.9
COCCNC(=O)Cn1c(=O)oc2cc(S(=O)(=O)N3CC(C)CC(C)C3)ccc21 (stereo not given) | -6.7 | 0.8 | -3.0 | -0.4 | 15.4 | x | x
COc1ccc(NC(=O)CSc2nncn2N)c(OC)c1 | 0.1 | -17.2 | -0.8 | 1.1 | 4.1 | x | x
O=C(Nc1cc(Sc2ccccn2)cc([N+](=O)[O-])c1)c1ccc([N+](=O)[O-])cc1 | x | -13.2 | 32.2* | 14.3* | -147.0 | 1.0 | 35.4*
CCOC(=O)C1(CCOc2ccccc2)CCN(Cc2cccc(-n3cccn3)c2)CC1 | -40.3 | -2.4 | 32.6* | 0.9 | -170.1 | 17.2 | -0.8
CC(C)[C@H](NC(=O)c1ccccc1Cl)C(=O)OCC(=O)NC(=O)NCc1ccco1 | x | 8.8 | 314.4* | -3.6 | i | 1.1 | -5.6
CCN(C(=O)CSc1nnc(COc2cccc(C)c2)o1)c1nc(C)cs1 | -13.8 | -0.2 | 1.3 | 0.1 | -10.8 | x | x
CCOC(=O)C1(CC2CC2)CCN(Cc2cnc(N(C)C)s2)CC1 | -2.5 | -26.4 | 34.8* | -2.0 | -181.7 | 1.5 | 2.8
CN(C)CCNC(=O)COc1cccc2c1OC(C)(C)C2 | -21.0 | -10.0 | -1.0 | 3.9 | 4.7 | x | x
CC(C)=CCc1cc([C@@H]2CC(=O)c3ccc(O)c(CC=C(C)C)c3O2)ccc1O | x | 7.3 | 6.1 | 4.8 | -30.6 | x | x
CC(NC(=O)c1cc2ccccc2o1)C(=O)O (stereo not given) | x | 0.8 | -2.4 | 5.7 | 10.8 | x | x
CC(=O)Nc1ccc(NC(=O)COc2cccc3c2OC(C)(C)C3)cc1 | 0.6 | 6.4 | -2.4 | 4.2 | 13.1 | x | x
Cc1ccc(CN2CCNC(=O)C2CC(=O)NCc2cc(C)n(C)n2)cc1 (stereo not given) | 39.3 | 24.3 | -1.2 | 2.9 | 6.3 | x | x
SMILES | Lipid droplet | HTR5A inv ag | OPRM1-OPRD1 ag | HTR5A ag | OPRM1-OPRD1 inv | MOR-DOR ag conf | HTR5A ag counter
O=C(/C=C/c1ccccc1)c1ccc2c(c1)OCCCCO2 | x | 10.6 | -0.6 | -1.9 | 3.0 | x | x
CCOc1cc(C(=O)OCC(=O)Nc2cc(C)on2)ccc1OCC(C)C | 16.1 | 18.6 | -1.1 | -1.8 | 5.6 | x | x
O=C(NCC(=O)N1CCN(c2ccccc2)CC1)c1cccs1 | -2.3 | 8.8 | 0.0 | 3.2 | 0.0 | x | x
CC(C)CNC(=O)c1cnn2c(C(F)(F)F)cc(C(F)(F)F)nc12 | -6.4 | x | x | x | x | x | x
O=C(COc1cc2oc(=O)cc(-c3ccccc3)c2cc1Cl)NCCN1CCOCC1 | -32.1 | 3.2 | -1.7 | -5.5 | 8.8 | x | x
CCOc1ccc(NC(=O)CN(C)C(=O)C2CC2C)cc1OCC (stereo not given) | x | 11.4 | -2.1 | 1.9 | 13.4 | x | x
O=C(NCc1ccc(Cl)s1)C1CCC(=O)N(CCc2ccccn2)C1 (stereo not given) | -10.0 | -14.5 | -1.0 | 3.8 | 5.1 | x | x
COc1ccc(C2C(C#N)=C(N)N(c3sc4c(c3C#N)CCCC4)C3=C2C(=O)CC(C)(C)C3)cc1 (stereo not given) | 8.7 | -3.6 | 87.8* | 0.9 | i | 211.0* | -5.1
CCc1ccc2nc(N(CCCN(C)C)C(=O)c3ccc(S(=O)(=O)N4CCc5ccccc5C4)cc3)sc2c1 | -7.6 | -17.4 | 29.4* | 4.8 | -167.8 | 35.9* | 4.7
C/C(=N\NC(=O)c1cccc(S(=O)(=O)N2CCOCC2)c1)c1ccc(O)cc1 | x | -19.5 | 218.5* | 7.9 | i | -0.6 | 1.9
Cc1ccc2c(COC(=O)CNC(=O)c3ccco3)cc(=O)oc2c1C | x | 7.0 | -2.3 | -1.8 | 11.4 | x | x
CC(C)CC(/C(O)=C(\C#N)c1nc2ccccc2[nH]1)N1C(=O)c2ccccc2C1=O (stereo not given) | -11.5 | -12.4 | 30.9* | 1.6 | -141.0 | 30.3* | 4.5
CN(C)CCCN(C(=O)c1ccc(S(=O)(=O)N(C)Cc2ccccc2)cc1)c1nc2c(F)cccc2s1 | -7.6 | 3.1 | 47.1* | 0.5 | -244.2 | 107.7* | -2.9
c1ccc(Oc2ccccn2)cc1 | x | 6.4 | -3.3 | -1.8 | 17.5 | x | x
COc1cccc(N=c2oc3ccc(OC)cc3cc2-c2nc3ccccc3[nH]2)c1 | -10.1 | -30.1 | 19.5* | 3.5 | -101.6 | 25.5* | 8.4
Cc1cc(N2CCN(c3ccc([N+](=O)[O-])c4cccnc34)CC2)c2ccccc2n1 | -0.9 | -5.2 | 36.0* | 1.9 | -216.2 | 52.5* | 10.1

Screening data as filed in PubChem.
